From ChEMBL document CHEMBL1147494, “Differentiation of in vitro transcriptional repression and activation profiles of selective glucocorticoid modulators” (Bioorg Med Chem Lett, 2004)

Columns and labels:
Cell line [1] = assay: Efficacy for transcriptional activation of aromatase in Human cell native protein assay expressed as percentage of the maximal response of Dexamethasone; type: functional
Cell line [2] = assay: Effective concentration of compound for transcriptional repression of PGE-2 in Human cell native protein assay
Cell line [3] = assay: Effective concentration of compound for transcriptional activation of osteocalcin in Human cell native protein assay; type: functional, cell-based
Cell line [4] = assay: Efficacy for transcriptional activation of collagenase in Human cell native protein assay expressed as percentage of the maximal response of Dexamethasone; type: functional
Cell line [5] = assay: Efficacy for transcriptional […] of PGE-2 in Human cell native protein assay expressed as percentage of the maximal response of Dexamethasone; type: functional
Cell line [6] = assay: Effective concentration of compound for transcriptional repression of IL-6 in Human cell native protein assay
Cell line [7] = assay: Efficacy for transcriptional repression of osteocalcin in Human cell native protein assay expressed as percentage of the maximal response of Dexamethasone
Cell line [8] = assay: Efficacy for transcriptional activation of TAT in Human cell native protein assay expressed as percentage of the maximal response of Dexamethasone; type: functional
Cell line [9] = assay: Effective concentration of compound for transcriptional activation of TAT in Human cell native protein assay; type: functional, cell-based
Cell line [10] = assay: Efficacy for transcriptional repression of IL-6 in Human cell native protein assay expressed as percentage of the maximal response of Dexamethasone; type: functional
Cell line [11] = assay: Effective concentration for transcriptional activation of aromatase in Human cell native protein assay; type: functional, cell-based
Cell line [12] = assay: Effective concentration of compound for transcriptional repression of collagenase in Human cell native protein assay
[13] = biological target: T1, Progesterone receptor (Homo sapiens) (UniProt P06401); assay: In vitro binding affinity against progesterone receptor
T1 sequence (whole entry): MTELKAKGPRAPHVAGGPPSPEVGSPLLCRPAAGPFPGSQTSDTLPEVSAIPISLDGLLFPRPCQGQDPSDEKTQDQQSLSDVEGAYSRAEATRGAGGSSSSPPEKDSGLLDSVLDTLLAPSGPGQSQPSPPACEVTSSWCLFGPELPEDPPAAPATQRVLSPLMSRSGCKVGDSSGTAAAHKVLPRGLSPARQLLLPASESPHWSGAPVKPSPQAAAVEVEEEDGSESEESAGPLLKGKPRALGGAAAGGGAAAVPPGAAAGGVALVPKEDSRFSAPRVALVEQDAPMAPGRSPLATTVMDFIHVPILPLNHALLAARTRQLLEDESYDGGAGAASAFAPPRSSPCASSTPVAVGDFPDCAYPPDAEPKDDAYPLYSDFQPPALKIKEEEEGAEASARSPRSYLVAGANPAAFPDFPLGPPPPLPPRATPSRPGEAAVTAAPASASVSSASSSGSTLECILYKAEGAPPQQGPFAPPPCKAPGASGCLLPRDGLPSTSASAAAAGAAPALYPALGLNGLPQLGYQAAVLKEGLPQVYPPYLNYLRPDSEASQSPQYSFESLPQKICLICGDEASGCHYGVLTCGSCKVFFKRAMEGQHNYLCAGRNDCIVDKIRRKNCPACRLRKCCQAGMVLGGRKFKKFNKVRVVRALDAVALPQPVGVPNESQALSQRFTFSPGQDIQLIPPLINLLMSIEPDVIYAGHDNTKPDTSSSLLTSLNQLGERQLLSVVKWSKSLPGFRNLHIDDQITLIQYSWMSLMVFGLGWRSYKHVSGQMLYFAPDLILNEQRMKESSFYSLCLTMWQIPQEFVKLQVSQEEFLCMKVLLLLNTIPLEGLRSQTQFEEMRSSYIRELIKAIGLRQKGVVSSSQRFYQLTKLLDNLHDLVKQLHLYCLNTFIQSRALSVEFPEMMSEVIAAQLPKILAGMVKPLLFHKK
Outline: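 Competition binding assay against progesterone receptor. Replicates vary by value: single experiments in triplicate; two experiments with triplicate determinations (with standard deviation); or at least three separate experiments in triplicate (mean ± SEM).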

Glucocorticoid receptor [14] = biological target: T2, Glucocorticoid receptor (Homo sapiens, UniProt P04150); assay: Inhibition of transcriptional repression in CV-1 cells expressing glucocorticoid receptor; type: functional, cell-based
T2 sequence (P04150 whole entry): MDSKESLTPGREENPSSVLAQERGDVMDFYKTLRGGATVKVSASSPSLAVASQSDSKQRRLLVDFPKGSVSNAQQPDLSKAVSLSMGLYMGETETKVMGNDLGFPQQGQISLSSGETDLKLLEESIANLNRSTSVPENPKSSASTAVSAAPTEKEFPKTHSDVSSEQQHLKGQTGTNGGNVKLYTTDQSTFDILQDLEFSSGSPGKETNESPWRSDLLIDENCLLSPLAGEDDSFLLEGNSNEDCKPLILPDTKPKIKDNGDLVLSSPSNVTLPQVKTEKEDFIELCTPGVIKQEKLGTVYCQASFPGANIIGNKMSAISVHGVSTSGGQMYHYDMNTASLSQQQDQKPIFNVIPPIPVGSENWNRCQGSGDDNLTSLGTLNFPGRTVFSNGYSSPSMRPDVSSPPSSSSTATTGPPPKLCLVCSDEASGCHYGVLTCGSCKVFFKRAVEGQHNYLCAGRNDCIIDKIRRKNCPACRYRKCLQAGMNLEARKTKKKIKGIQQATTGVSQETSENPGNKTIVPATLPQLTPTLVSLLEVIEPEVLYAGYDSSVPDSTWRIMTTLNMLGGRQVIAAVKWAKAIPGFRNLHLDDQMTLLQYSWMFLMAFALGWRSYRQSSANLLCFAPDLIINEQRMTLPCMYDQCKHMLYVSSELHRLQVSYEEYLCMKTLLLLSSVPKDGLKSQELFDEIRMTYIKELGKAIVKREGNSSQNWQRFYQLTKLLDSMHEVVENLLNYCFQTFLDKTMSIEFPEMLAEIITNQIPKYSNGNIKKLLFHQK

Glucocorticoid receptor [15] = biological target: T2, Glucocorticoid receptor; assay: Inhibition of transcriptional activation in CV-1 cells expressing glucocorticoid receptor; type: functional, cell-based
[16] = biological target: T1, Progesterone receptor (Homo sapiens); assay: Transcriptional activation in cells expressing progesterone receptor isoform B compared to progesterone; type: functional

| Activity [13] | IC50 (Glucocorticoid receptor [14]) | IC50 (Glucocorticoid receptor [15]) | Compound | other results |
| --- | --- | --- | --- | --- |
| > 5 µM | – | – | C[C@]12C=CC(=O)C=C1CC[C@@H]1[C@@H]2[C@@H](O)C[C@@]2(C)[C@H]1CC[C@]2(O)C(=O)CO [PREDNISOLONE] | Efficacy (Cell line [1]): 96%; EC50 (Cell line [2]): 2 nM; EC50 (Cell line [3]): 32 nM; Efficacy (Cell line [4]): 98%; Efficacy (Cell line [5]): 100%; EC50 (Cell line [6]): 3.6 nM; Efficacy (Cell line [7]): 94%; Efficacy (Cell line [8]): 95%; EC50 (Cell line [9]): 48 nM; Efficacy (Cell line [10]): 98%; EC50 (Cell line [11]): 45 nM; EC50 (Cell line [12]): 0.4 nM |
| > 5 µM | – | – | COc1cccc2c1-c1ccc3c(c1C(CC1=CCCCC1)O2)C(C)=CC(C)(C)N3 (configuration not stated) | – |
| > 5 µM | 88 nM | 89 nM | CC/C=C\CC1Oc2cccc(OC)c2-c2ccc3c(c21)C(C)=CC(C)(C)N3 (configuration not stated) | – |
| > 5 µM | > 5000 nM | > 5000 nM | C=CC(C)(C)C1Oc2cccc(OC)c2-c2ccc3c(c21)C(C)=CC(C)(C)N3 (configuration not stated) | – |
| > 5 µM | 150 nM | > 5000 nM | COc1cccc2c1-c1ccc3c(c1C(C/C=C/CO)O2)C(C)=CC(C)(C)N3 (configuration not stated) | – |
| 1.3 µM | – | – | C=CCC1Oc2cccc(OC)c2-c2ccc3c(c21)C(C)=CC(C)(C)N3 (stereo in doubt; (-)4a) | – |
| 1.6 µM | 23 nM | > 5000 nM | COc1cccc2c1-c1ccc3c(c1C(CC=C(C)C)O2)C(C)=CC(C)(C)N3 (configuration not stated) | – |
| > 5 µM | 42 nM | 66 nM | C=C(C)CC1Oc2cccc(OC)c2-c2ccc3c(c21)C(C)=CC(C)(C)N3 (configuration not stated) | – |
| > 5 µM | 320 nM | > 5000 nM | C=C1CCCCC1C1Oc2cccc(OC)c2-c2ccc3c(c21)C(C)=CC(C)(C)N3 (configuration not stated) | – |
| > 5 µM | > 5000 nM | > 5000 nM | C=C(CC1Oc2cccc(OC)c2-c2ccc3c(c21)C(C)=CC(C)(C)N3)C(=O)OC (configuration not stated) | – |
| 0.71 µM | 19 nM | 40 nM | COc1cccc2c1-c1ccc3c(c1[C@H]([C@H]1C=C(C)CCC1)O2)C(C)=CC(C)(C)N3 | Efficacy (Cell line [1]): 26%; EC50 (Cell line [2]): 35 nM; Efficacy (Cell line [4]): 89%; Efficacy (Cell line [5]): 95%; EC50 (Cell line [6]): 62 nM; Efficacy (Cell line [7]): 38%; Efficacy (Cell line [8]): 49%; EC50 (Cell line [9]): 110 nM; Efficacy (Cell line [10]): 82%; EC50 (Cell line [11]): 640 nM; EC50 (Cell line [12]): 32 nM; Efficacy [16]: 13% |
| > 5 µM | – | – | COc1cccc2c1-c1ccc3c(c1C(C1C=CCCCC1)O2)C(C)=CC(C)(C)N3 (configuration not stated) | – |
| > 5 µM | 141 nM | 310 nM | C=C(CO)CC1Oc2cccc(OC)c2-c2ccc3c(c21)C(C)=CC(C)(C)N3 (configuration not stated) | – |
| 2.4 µM | 21 nM | 13 nM | COc1cccc2c1-c1ccc3c(c1C(C1C=CCCC1)O2)C(C)=CC(C)(C)N3 (configuration not stated) | – |
| > 5 µM | 110 nM | 240 nM | C=C(Br)CC1Oc2cccc(OC)c2-c2ccc3c(c21)C(C)=CC(C)(C)N3 (configuration not stated) | – |
| > 5 µM | 40 nM | 110 nM | C=CC(C)C1Oc2cccc(OC)c2-c2ccc3c(c21)C(C)=CC(C)(C)N3 (configuration not stated) | – |

| Compound | Activity [13] | IC50 (Glucocorticoid receptor [14]) | IC50 (Glucocorticoid receptor [15]) | other results |
| --- | --- | --- | --- | --- |
| COc1cccc2c1-c1ccc3c(c1C(CC=C(F)F)O2)C(C)=CC(C)(C)N3 (configuration not stated) | 2.3 µM | 20 nM | 76 nM | – |
